The values below come from ChEMBL document CHEMBL3576860 (ACS Med Chem Lett, 2015).

Experiment [1] has as its target T1, Neuronal acetylcholine receptor; alpha4/beta2 (Rattus norvegicus, UniProt P09483+P12390). The experiment is described as follows: Displacement of [3H]epibatidine from rat alpha4beta2 nAChR transfected in HEK293 cell membrane. The experiment is classed as cell membranes. The method in brief: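 Rat α4β2, α4β4 or α3β4 subtypes; competition binding against [3H]epibatidine; Ki values; means of 3–5 independent experiments, each run in duplicate.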
For orientation: Displacement assays read how much labelled ligand stays bound in the presence of the test substance.

For experiment [2], the target named is Neuronal acetylcholine receptor; alpha4/beta4 (Rattus norvegicus, UniProt P09483+P12392). The experiment can be described thus: Displacement of [3H]epibatidine from rat alpha4beta4 nAChR transfected in HEK293 cell membrane. The experiment is classed as cell membranes.
Chain of Neuronal acetylcholine receptor; alpha4/beta4 (P09483 whole entry): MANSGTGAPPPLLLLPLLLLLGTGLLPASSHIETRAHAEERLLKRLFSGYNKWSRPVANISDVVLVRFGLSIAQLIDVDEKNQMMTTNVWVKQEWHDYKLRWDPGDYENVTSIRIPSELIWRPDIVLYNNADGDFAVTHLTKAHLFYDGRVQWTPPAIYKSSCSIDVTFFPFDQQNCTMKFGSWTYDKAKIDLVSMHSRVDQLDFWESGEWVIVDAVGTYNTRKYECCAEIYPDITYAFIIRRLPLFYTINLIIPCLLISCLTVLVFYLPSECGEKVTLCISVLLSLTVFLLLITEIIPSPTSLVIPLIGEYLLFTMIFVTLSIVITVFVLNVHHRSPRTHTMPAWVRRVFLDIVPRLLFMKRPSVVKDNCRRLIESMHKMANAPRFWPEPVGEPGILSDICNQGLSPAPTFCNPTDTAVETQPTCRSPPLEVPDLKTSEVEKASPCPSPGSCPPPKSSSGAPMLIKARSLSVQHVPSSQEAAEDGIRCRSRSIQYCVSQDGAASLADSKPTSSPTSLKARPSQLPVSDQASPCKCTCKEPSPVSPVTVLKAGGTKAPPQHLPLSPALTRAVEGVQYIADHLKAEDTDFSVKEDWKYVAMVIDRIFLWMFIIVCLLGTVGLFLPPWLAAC
Chain of Neuronal acetylcholine receptor; alpha4/beta4 (P12392 whole entry): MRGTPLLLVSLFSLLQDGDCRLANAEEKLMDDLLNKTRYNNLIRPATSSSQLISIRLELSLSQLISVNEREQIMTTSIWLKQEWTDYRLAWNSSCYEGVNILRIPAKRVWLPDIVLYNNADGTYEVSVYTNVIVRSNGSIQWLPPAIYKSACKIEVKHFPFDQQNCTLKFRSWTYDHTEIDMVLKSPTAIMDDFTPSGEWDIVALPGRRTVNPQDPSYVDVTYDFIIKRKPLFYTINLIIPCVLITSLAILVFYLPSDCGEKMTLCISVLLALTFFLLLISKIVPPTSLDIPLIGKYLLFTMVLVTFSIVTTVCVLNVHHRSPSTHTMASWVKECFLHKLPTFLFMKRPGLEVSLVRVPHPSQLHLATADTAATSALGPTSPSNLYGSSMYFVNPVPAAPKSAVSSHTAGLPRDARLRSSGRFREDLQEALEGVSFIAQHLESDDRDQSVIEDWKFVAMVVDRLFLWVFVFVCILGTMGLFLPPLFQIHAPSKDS
Experiment [3] deals with Neuronal acetylcholine receptor; alpha3/beta4 (Rattus norvegicus, UniProt P04757+P12392). The experiment can be described thus: Displacement of [3H]epibatidine from rat alpha3beta4 nAChR transfected in HEK293 cell membrane. In kind it is cell membranes.
Chain of Neuronal acetylcholine receptor; alpha3/beta4 (P04757 whole entry): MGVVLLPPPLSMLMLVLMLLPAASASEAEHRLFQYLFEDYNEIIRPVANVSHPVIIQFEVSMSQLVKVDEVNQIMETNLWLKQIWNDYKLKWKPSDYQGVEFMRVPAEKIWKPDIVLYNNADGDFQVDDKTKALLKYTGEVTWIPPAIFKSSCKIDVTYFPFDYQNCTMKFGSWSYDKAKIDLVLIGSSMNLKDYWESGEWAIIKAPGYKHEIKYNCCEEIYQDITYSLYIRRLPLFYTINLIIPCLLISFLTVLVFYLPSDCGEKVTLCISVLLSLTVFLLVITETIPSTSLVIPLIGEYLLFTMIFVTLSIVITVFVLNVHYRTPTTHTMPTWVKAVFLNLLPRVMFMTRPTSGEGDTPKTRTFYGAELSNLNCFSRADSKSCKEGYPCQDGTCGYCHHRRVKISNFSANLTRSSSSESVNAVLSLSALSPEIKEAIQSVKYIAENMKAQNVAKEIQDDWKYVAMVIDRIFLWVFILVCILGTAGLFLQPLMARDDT
Chain of Neuronal acetylcholine receptor; alpha3/beta4 (P12392 whole entry): as the sequence (P12392 whole entry) above
Experiment [4] deals with Neuronal acetylcholine receptor subunit alpha-7 (Rattus norvegicus, UniProt Q05941). The experiment is described as follows: Displacement of [3H]MLA from rat alpha7 nAChR transfected in tsA201 cell membrane. The experiment is classed as cell membranes.
Chain of Neuronal acetylcholine receptor subunit alpha-7 (Q05941 whole entry): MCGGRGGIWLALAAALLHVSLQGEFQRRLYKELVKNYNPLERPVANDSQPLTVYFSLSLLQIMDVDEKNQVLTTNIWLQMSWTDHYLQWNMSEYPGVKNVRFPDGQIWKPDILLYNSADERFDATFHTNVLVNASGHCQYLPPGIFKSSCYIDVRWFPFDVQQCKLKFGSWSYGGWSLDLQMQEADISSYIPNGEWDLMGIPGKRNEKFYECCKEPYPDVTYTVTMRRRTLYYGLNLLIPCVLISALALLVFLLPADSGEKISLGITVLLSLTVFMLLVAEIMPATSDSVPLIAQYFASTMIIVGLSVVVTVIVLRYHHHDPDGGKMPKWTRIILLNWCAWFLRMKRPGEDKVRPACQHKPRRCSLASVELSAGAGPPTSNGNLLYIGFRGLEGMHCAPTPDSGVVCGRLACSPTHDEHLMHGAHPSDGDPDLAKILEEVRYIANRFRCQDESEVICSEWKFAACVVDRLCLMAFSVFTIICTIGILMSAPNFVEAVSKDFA
The target of experiment [5] is T1, Neuronal acetylcholine receptor; alpha4/beta2. The experiment can be described thus: Antagonist activity at rat alpha4beta2 nAChR expressed in HEK293T cells by FLIPR assay. In kind it is cell-based, HEK-293T. The gist of the method:
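Fluorescence-based FLIPR membrane potential read-out of receptor function; antagonist mode gives an IC50.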

For experiment [6], the target named is Neuronal acetylcholine receptor; alpha3/beta4 (Rattus norvegicus) (UniProt P04757+P12392). The experiment is described as follows: Agonist activity at rat alpha3beta4 nAChR expressed in HEK293T cells by FLIPR assay. The experiment is classed as cell-based. Conditions: HEK-293T.
Experiment [7] deals with T2, Neuronal acetylcholine receptor; alpha4/beta2 (Rattus norvegicus) (UniProt P09483+P12390). The experiment can be described thus: Inhibition of rat alpha4beta2 nAChR expressed in Xenopus laevis oocytes assessed as baseline current at 100 uM by two electrode-electrophysiology method. In kind it is cell-based. The method in brief:
(§1)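 α4β2-expressing oocytes: compound at 100 μM applied alone to monitor baseline current, then coapplied with 30 μM ACh to assess the ACh-evoked current.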

The target of experiment [8] is T2, Neuronal acetylcholine receptor; alpha4/beta2 (Rattus norvegicus). The experiment is described as follows: Inhibition of rat alpha4beta2 nAChR expressed in Xenopus laevis oocytes assessed as inhibition of 30 uM ACh-induced current at 100 uM by two electrode-electrophysiology method. In kind it is cell-based. The gist of the method: as §1
Experiment [9] deals with T1, Neuronal acetylcholine receptor; alpha4/beta2. The experiment is described as follows: Inhibition of rat (alpha4)3(beta2)2 nAChR expressed in Xenopus laevis oocytes assessed as inhibition of 1 mM ACh-induced current by two electrode-electrophysiology method. In kind it is cell-based. The method in brief:
(§2)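 Xenopus oocytes injected with α4 and β2 mRNA at ratio 10:1 for (α4)3(β2)2 or 1:10 for (α4)2(β2)3. Peak currents evoked by fixed ACh (1 mM for 10:1, 100 μM for 1:10) are measured with increasing compound concentrations. Concentration–inhibition curves give IC50, with Ki also reported.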

The target is the same in experiment [10]. The experiment is described as follows: Inhibition of rat (alpha4)2(beta2)3 nAChR expressed in Xenopus laevis oocytes assessed as inhibition of 100 uM ACh-induced current by two electrode-electrophysiology method. In kind it is cell-based. The gist of the method: as §2
For experiment [11], the system named is Mus musculus. The experiment can be described thus: Antidepressant activity in mouse assessed as total swim distance at 1 to 10 mg/kg, sc by forced swimming test. In kind it is functional, organism-based. The gist of the method:
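Mouse forced swim test; subcutaneous doses of 1, 3 and 10 mg/kg; swimming scored.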

The structures appear in SMILES notation. The source made the active and inactive calls. The calls are words filed in the database; no cut-off is given here.

T1 sequence (P09483 whole entry): as the sequence (P09483 whole entry) above
T1 sequence (P12390 whole entry): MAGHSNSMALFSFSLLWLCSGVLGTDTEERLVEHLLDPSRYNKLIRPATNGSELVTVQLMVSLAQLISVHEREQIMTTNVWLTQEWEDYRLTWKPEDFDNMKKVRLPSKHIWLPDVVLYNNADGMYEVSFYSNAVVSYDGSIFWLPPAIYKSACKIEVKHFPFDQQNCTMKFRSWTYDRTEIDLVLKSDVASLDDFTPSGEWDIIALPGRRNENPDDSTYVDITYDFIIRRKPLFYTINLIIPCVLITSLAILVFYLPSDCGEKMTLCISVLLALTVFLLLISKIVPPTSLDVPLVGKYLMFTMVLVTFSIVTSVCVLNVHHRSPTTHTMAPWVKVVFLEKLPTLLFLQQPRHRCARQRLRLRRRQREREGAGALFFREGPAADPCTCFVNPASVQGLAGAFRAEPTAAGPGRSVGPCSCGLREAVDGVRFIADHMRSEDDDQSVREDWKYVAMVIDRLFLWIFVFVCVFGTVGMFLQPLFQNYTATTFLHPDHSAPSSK

Usually Ki stands for the dissociation constant of the complex between target and ligand, obtained from inhibition or displacement. By IC50 is commonly meant the concentration at which inhibition is half-maximal. As to `c1cc2c(cn1)C1CCCN1CC2` (racemic), the Ki in [1] amounted to 0.071 µM; in [2], 7.2 µM; in [3], 100 µM; in [4], 500 µM. Besides, the IC50 in experiment [5] was 0.12 µM. Moreover, the result in experiment [6] was inactive.

In the case of `c1cc2c(cn1)[C@H]1CCCN1CC2`, the inhibition constant Ki in [2] came out at 3.7 µM; in [3] it was 50 µM; in experiment [4] it was 300 µM; in [9], 15 µM; in [10], 0.34 µM. In addition, the inhibition result in experiment [7] was “inactive”. The inhibition entry in [8] was “Active”. For the same compound, the IC50 in experiment [9] amounted to 135 µM; in experiment [10] it was 87 µM. Moreover, the outcome in [11] was inactive.

For `c1cc2c(cn1)CCN1CCCC21` (racemic), the Ki was found to be 13 µM in experiment [1], 100 µM in experiment [2] and 100 µM in [3].

On to `c1cc2c(cn1)[C@@H]1CCCN1CC2`, for which the Ki in experiment [1] was 3.4 µM; in experiment [2] it was 100 µM; in experiment [3] it was 100 µM; in experiment [4] it was greater than 300 µM.
